Experimental data reported in ChEMBL document CHEMBL3046000, “Design and synthesis of 1-(benzothiazol-5-yl)-1H-1,2,4-triazol-5-ones as protoporphyrinogen oxidase inhibitors” (Bioorg Med Chem, 2013).

Key:
[1] = Phytotoxicity against 4-leaf stage Triticum aestivum (wheat) plants assessed as plant growth inhibition at 150 g ai/ha applied through spraying measured 30 days after compound treatment under greenhouse conditions; format: organism-based; conditions: in vivo, read-out: GI
[2] = Phytotoxicity against four-leaf stage Brassica napus (oilseed rape) plants assessed as plant growth inhibition at 150 g ai/ha applied through spraying measured 30 days after compound treatment under greenhouse conditions; format: organism-based; conditions: in vivo, read-out: GI
[3] = Phytotoxicity against four-leaf stage Zea mays cv. Anjou (maize) plants assessed as plant growth inhibition at 150 g ai/ha applied through spraying measured 30 days after compound treatment under greenhouse conditions; format: organism-based; conditions: in vivo, read-out: GI
[4] = Phytotoxicity against four-leaf stage Gossypium hirsutum (cotton) plants assessed as plant growth inhibition at 150 g ai/ha applied through spraying measured 30 days after compound treatment under greenhouse conditions; format: organism-based; conditions: in vivo, read-out: GI
[5] = Phytotoxicity against 4-leaf stage Glycine max (soybean) plants assessed as plant growth inhibition at 150 g ai/ha applied through spraying measured 30 days after compound treatment under greenhouse conditions; format: organism-based; conditions: in vivo, read-out: GI
[6] = Phytotoxicity against four-leaf stage Oryza sativa (rice) plants assessed as plant growth inhibition at 150 g ai/ha applied through spraying measured 30 days after compound treatment under greenhouse conditions; format: organism-based; conditions: in vivo, read-out: GI
[7] = Phytotoxicity against 4-leaf stage Glycine max (soybean) plants assessed as plant growth inhibition at 75 g ai/ha applied through spraying measured 30 days after compound treatment under greenhouse conditions; format: organism-based; conditions: in vivo, read-out: GI
Chenopodium album [8] = test: Post-emergence herbicidal activity against Chenopodium album seedlings assessed as plant growth inhibition at 75 g ai/ha measured 15 days after compound treatment under greenhouse conditions; format: functional; conditions: 360 h, read-out: GI
Chenopodium album [9] = test: Post-emergence herbicidal activity against Chenopodium album seedlings assessed as plant growth inhibition at 37.5 g ai/ha measured 15 days after compound treatment under greenhouse conditions; format: functional; conditions: 360 h, read-out: GI
Capsella bursa-pastoris = test: Post-emergence herbicidal activity against Capsella bursa-pastoris assessed as plant growth inhibition at 75 g ai/ha; format: functional; conditions: read-out: GI
In short: (§1)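 Compounds formulated as 100 g/L emulsifiable concentrates in DMF with Tween-80 as emulsifier, then diluted with water. Sprayed post-emergence onto pot-grown plants in a greenhouse, with broadleaf weeds at the 2-leaf stage and grasses at the 1-leaf stage. Clay soil with 1.6% organic matter and CEC 12.1 […]; relative humidity about 50%. Rate (g ai/ha) = active ingredient ÷ pot surface area. Untreated and DMF + Tween-80 solvent controls.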

Symphyotrichum subulatum = test: Post-emergence herbicidal activity against Symphyotrichum subulatum assessed as plant growth inhibition at 75 g ai/ha; format: functional; conditions: read-out: GI; in short: as §1
Boehmeria nivea = test: Post-emergence herbicidal activity against Boehmeria nivea assessed as plant growth inhibition at 75 g ai/ha; format: functional; conditions: read-out: GI; in short: as §1
Amaranthus spinosus = test: Post-emergence herbicidal activity against Amaranthus spinosus assessed as plant growth inhibition at 75 g ai/ha; format: functional; conditions: read-out: GI; in short: as §1
Eleusine indica = test: Post-emergence herbicidal activity against Eleusine indica assessed as plant growth inhibition at 75 g ai/ha; format: functional; conditions: read-out: GI; in short: as §1
Cerastium arvense = test: Post-emergence herbicidal activity against Cerastium arvense assessed as plant growth inhibition at 75 g ai/ha; format: functional; conditions: read-out: GI; in short: as §1
Veronica polita = test: Post-emergence herbicidal activity against Veronica polita assessed as plant growth inhibition at 75 g ai/ha; format: functional; conditions: read-out: GI; in short: as §1
Senna tora = test: Post-emergence herbicidal activity against Senna tora assessed as plant growth inhibition at 75 g ai/ha; format: functional; conditions: read-out: GI; in short: as §1
Alkekengi officinarum = test: Post-emergence herbicidal activity against Physalis alkekengi assessed as plant growth inhibition at 75 g ai/ha; format: functional; conditions: read-out: GI; in short: as §1
Phytolacca acinosa = test: Post-emergence herbicidal activity against Raddix phytolaccae assessed as plant growth inhibition at 75 g ai/ha; format: functional; conditions: read-out: GI; in short: as §1
Ammannia baccifera = test: Post-emergence herbicidal activity against Ammannia baccifera assessed as plant growth inhibition at 75 g ai/ha; format: functional; conditions: read-out: GI; in short: as §1
Ludwigia prostrata = test: Post-emergence herbicidal activity against Ludwigia prostrata assessed as plant growth inhibition at 75 g ai/ha; format: functional; conditions: read-out: GI; in short: as §1
Commelina communis = test: Post-emergence herbicidal activity against Commelina communis (Asiatic dayflower) assessed as plant growth inhibition at 75 g ai/ha; format: functional; conditions: read-out: GI; in short: as §1
Myosoton aquaticum = test: Post-emergence herbicidal activity against Myosoton aquaticum assessed as plant growth inhibition at 75 g ai/ha; format: functional; conditions: read-out: GI; in short: as §1
Sonchus asper = test: Post-emergence herbicidal activity against Sonchus asper assessed as plant growth inhibition at 75 g ai/ha; format: functional; conditions: read-out: GI; in short: as §1
Polygonum humifusum = test: Post-emergence herbicidal activity against Polygonum humifusum assessed as plant growth inhibition at 75 g ai/ha; format: functional; conditions: read-out: GI; in short: as §1
Solanum nigrum = test: Post-emergence herbicidal activity against Solanum nigrum (black nightshade) assessed as plant growth inhibition at 75 g ai/ha; format: functional; conditions: read-out: GI; in short: as §1
Chenopodium album [10] = test: Post-emergence herbicidal activity against Chenopodium album seedlings assessed as plant growth inhibition at 150 g ai/ha measured 15 days after compound treatment under greenhouse conditions; format: functional; conditions: 360 h, read-out: GI
Amaranthus retroflexus [11] = test: Post emergence herbicidal activity against Amaranthus retroflexus seedlings assessed as plant growth inhibition at 75 g ai/ha measured 15 days after compound treatment under greenhouse conditions; format: functional; conditions: 360 h, read-out: GI
Amaranthus retroflexus [12] = test: Post emergence herbicidal activity against Amaranthus retroflexus seedlings assessed as plant growth inhibition at 37.5 g ai/ha measured 15 days after compound treatment under greenhouse conditions; format: functional; conditions: 360 h, read-out: GI
Amaranthus retroflexus [13] = test: Post emergence herbicidal activity against Amaranthus retroflexus seedlings assessed as plant growth inhibition at 150 g ai/ha measured 15 days after compound treatment under greenhouse conditions; format: functional; conditions: 360 h, read-out: GI
Brassica juncea [14] = test: Post-emergence herbicidal activity against Brassica juncea seedlings assessed as plant growth inhibition at 75 g ai/ha measured 15 days after compound treatment under greenhouse conditions; format: functional; conditions: 360 h, read-out: GI
Brassica juncea [15] = test: Post-emergence herbicidal activity against Brassica juncea seedlings assessed as plant growth inhibition at 37.5 g ai/ha measured 15 days after compound treatment under greenhouse conditions; format: functional; conditions: 360 h, read-out: GI
Brassica juncea [16] = test: Post-emergence herbicidal activity against Brassica juncea seedlings assessed as plant growth inhibition at 150 g ai/ha measured 15 days after compound treatment under greenhouse conditions; format: functional; conditions: 360 h, read-out: GI
Setaria faberi [17] = test: Post-emergence herbicidal activity against Setaria faberi (Giant Foxtail) seedlings assessed as plant growth inhibition at 75 g ai/ha measured 15 days after compound treatment under greenhouse conditions; format: functional; conditions: 360 h, read-out: GI
Setaria faberi [18] = test: Post-emergence herbicidal activity against Setaria faberi (Giant Foxtail) seedlings assessed as plant growth inhibition at 37.5 g ai/ha measured 15 days after compound treatment under greenhouse conditions; format: functional; conditions: 360 h, read-out: GI
Setaria faberi [19] = test: Post-emergence herbicidal activity against Setaria faberi (Giant Foxtail) seedlings assessed as plant growth inhibition at 150 g ai/ha measured 15 days after compound treatment under greenhouse conditions; format: functional; conditions: 360 h, read-out: GI
Digitaria sanguinalis [20] = test: Post-emergence herbicidal activity against Digitaria sanguinalis (hairy crabgrass) seedlings assessed as plant growth inhibition at 75 g ai/ha measured 15 days after compound treatment under greenhouse conditions; format: functional; conditions: 360 h, read-out: GI
Digitaria sanguinalis [21] = test: Post-emergence herbicidal activity against Digitaria sanguinalis (hairy crabgrass) seedlings assessed as plant growth inhibition at 37.5 g ai/ha measured 15 days after compound treatment under greenhouse conditions; format: functional; conditions: 360 h, read-out: GI
Digitaria sanguinalis [22] = test: Post-emergence herbicidal activity against Digitaria sanguinalis (hairy crabgrass) seedlings assessed as plant growth inhibition at 150 g ai/ha measured 15 days after compound treatment under greenhouse conditions; format: functional; conditions: 360 h, read-out: GI
Echinochloa crus-galli [23] = test: Post emergence herbicidal activity against Echinochloa crus-galli (barnyard grass) seedlings assessed as plant growth inhibition at 75 g ai/ha measured 15 days after compound treatment under greenhouse conditions; format: functional; conditions: 360 h, read-out: GI
Echinochloa crus-galli [24] = test: Post emergence herbicidal activity against Echinochloa crus-galli (barnyard grass) seedlings assessed as plant growth inhibition at 37.5 g ai/ha measured 15 days after compound treatment under greenhouse conditions; format: functional; conditions: 360 h, read-out: GI
Echinochloa crus-galli [25] = test: Post emergence herbicidal activity against Echinochloa crus-galli (barnyard grass) seedlings assessed as plant growth inhibition at 150 g ai/ha measured 15 days after compound treatment under greenhouse conditions; format: functional; conditions: 360 h, read-out: GI
[26] = target: T1, Protoporphyrinogen oxidase, chloroplastic (Nicotiana tabacum, UniProt O24163); test: Inhibition of Nicotiana tabacum (tobacco) recombinant PPO assessed as protoporphyrin IX formation at room temperature by fluorimetric assay
T1 sequence (O24163 whole entry): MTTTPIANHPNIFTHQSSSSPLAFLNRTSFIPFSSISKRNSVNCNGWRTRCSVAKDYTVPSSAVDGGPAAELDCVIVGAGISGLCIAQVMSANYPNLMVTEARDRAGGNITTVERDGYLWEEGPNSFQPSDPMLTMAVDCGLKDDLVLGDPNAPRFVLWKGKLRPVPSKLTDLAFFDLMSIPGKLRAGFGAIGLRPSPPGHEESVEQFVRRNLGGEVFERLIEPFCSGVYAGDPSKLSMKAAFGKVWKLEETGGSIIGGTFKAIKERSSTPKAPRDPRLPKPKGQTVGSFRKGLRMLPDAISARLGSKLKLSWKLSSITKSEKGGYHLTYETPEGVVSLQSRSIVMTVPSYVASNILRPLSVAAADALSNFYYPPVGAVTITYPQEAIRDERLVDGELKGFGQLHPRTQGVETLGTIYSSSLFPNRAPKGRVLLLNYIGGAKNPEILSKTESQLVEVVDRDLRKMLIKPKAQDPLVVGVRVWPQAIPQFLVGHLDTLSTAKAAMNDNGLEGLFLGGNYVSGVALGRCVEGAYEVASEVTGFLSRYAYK

Which results are given for `CCOC(=O)C(C)Sc1nc2cc(-n3nc(C)n(C(F)F)c3=O)c(F)cc2s1` (stereo not drawn)?
inhibition at 720 h [1]: 80%; inhibition at 720 h [2]: 100%; inhibition at 720 h [3]: 30%; inhibition at 720 h [4]: 70%; inhibition at 720 h [5]: 0%; inhibition at 720 h [6]: 50%; inhibition at 720 h [7]: 0%; inhibition of growth at 75 g/ha (Chenopodium album [8]): 60%; inhibition of growth at 37.5 g/ha (Chenopodium album [9]): 60%; inhibition of growth at 75 g/ha (Capsella bursa-pastoris): 100%; inhibition of growth at 75 g/ha (Symphyotrichum subulatum): 100%; inhibition of growth at 75 g/ha (Boehmeria nivea): 100%; inhibition of growth at 75 g/ha (Amaranthus spinosus): 100%; inhibition of growth at 75 g/ha (Eleusine indica): 100%; inhibition of growth at 75 g/ha (Cerastium arvense): 100%; inhibition of growth at 75 g/ha (Veronica polita): 100%; inhibition of growth at 75 g/ha (Senna tora): > 90%; inhibition of growth at 75 g/ha (Alkekengi officinarum): > 90%; inhibition of growth at 75 g/ha (Phytolacca acinosa): > 90%; inhibition of growth at 75 g/ha (Ammannia baccifera): > 90%; inhibition of growth at 75 g/ha (Ludwigia prostrata): > 90%; inhibition of growth at 75 g/ha (Commelina communis): > 90%; inhibition of growth at 75 g/ha (Myosoton aquaticum): > 90%; inhibition of growth at 75 g/ha (Sonchus asper): 100%; inhibition of growth at 75 g/ha (Polygonum humifusum): 100%; inhibition of growth at 75 g/ha (Solanum nigrum): 100%; inhibition of growth at 150 g/ha (Chenopodium album [10]): ≥ 90%; inhibition of growth at 75 g/ha (Amaranthus retroflexus [11]): 80%; inhibition of growth at 37.5 g/ha (Amaranthus retroflexus [12]): 80%; inhibition of growth at 150 g/ha (Amaranthus retroflexus [13]): ≥ 90%; inhibition of growth at 75 g/ha (Brassica juncea [14]): ≥ 90%; inhibition of growth at 37.5 g/ha (Brassica juncea [15]): ≥ 90%; inhibition of growth at 150 g/ha (Brassica juncea [16]): ≥ 90%; inhibition of growth at 75 g/ha (Setaria faberi [17]): ≥ 90%; inhibition of growth at 37.5 g/ha (Setaria faberi [18]): ≥ 90%; inhibition of growth at 150 g/ha (Setaria faberi [19]): ≥ 90%; inhibition of growth at 75 g/ha (Digitaria sanguinalis [20]): 80%; inhibition of growth at 37.5 g/ha (Digitaria sanguinalis [21]): 80%; inhibition of growth at 150 g/ha (Digitaria sanguinalis [22]): ≥ 90%; inhibition of growth at 75 g/ha (Echinochloa crus-galli [23]): 80%; inhibition of growth at 37.5 g/ha (Echinochloa crus-galli [24]): 80%; inhibition of growth at 150 g/ha (Echinochloa crus-galli [25]): ≥ 90%; Ki [26]: 240 nM
